Measurements: PubChem BioAssay AID617 (SRMLSC, 2007)

The compounds below were run on E. coli BW25113 ΔtolC growth inhibition, OD615 (assay: growth inhibitors of E. coli tolC mutant, dose response, strain BW25113 ΔtolC::kan (AID 617)).
Method in brief: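 System: E. coli BW25113 ΔtolC::kan bacteria. Amount: 1:1000 diluted subculture inoculum. Medium: LB broth supplemented with kanamycin at 50 µg/mL. Compound dosing: serial dilution series of compound. Schedule: 20 h exposure at 37 °C. Detection: OD615. Measure: IC50 of bacterial growth inhibition. Benchmarks: chloramphenicol control, 30 µM final.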

Going from CCCc1cc(C(=O)Nc2cccc(Cl)c2)no1 to O=C(Nc1ccc(Br)c(Cl)c1)c1ccco1, the IC50 falls from 14.6 µM to 8.74 µM (1.7-fold). The second is the more potent here.

Going from Cc1cccc(Cn2c(=O)n(Cc3ccco3)c(=O)c3ccccc32)c1 to CN(Cc1ccccc1)C(=O)CSc1nc2ccccc2c(=O)n1Cc1ccco1, the IC50 rises from 6.71 µM to 10.7 µM (1.6-fold).

CC(C)Cn1c(=O)c(C(=O)Nc2ccncc2)c(O)c2ccccc21 and COC(=O)c1cn(NC(=O)c2cnccn2)c(=O)c2ccccc12 are within 1.5-fold of each other in IC50: 3.34 µM for the first, 2.44 µM for the second.

Compared with Cc1cccc(Nc2nc(NCc3ccco3)nc(N3CCOCC3)n2)c1, CC(C)Sc1nc(NCc2ccco2)c2c3c(sc2n1)COC(C)(C)C3 is 2-fold higher in IC50: 10.1 µM for the first, 20.6 µM for the second. The first is the more potent here.

Compared with CCCCN(CCCC)C(=O)CSc1nnc(-c2cc(OC)c(OC)c(OC)c2)o1, CCCCOn1c(C)c(C(=O)OCC)c2c3nonc3ccc21 is 1.5-fold lower in IC50: 27.7 µM for the first, 18.4 µM for the second.

Compared with COc1cccc(-c2csc(N3CCN(C(=O)C4CCCCC4)CC3)n2)c1, CCn1c(C(=O)N2CCC(C(=O)NCCCSC3CCCCC3)CC2)cc2sccc21 is 2.7-fold lower in IC50: 16.8 µM for the first, 6.22 µM for the second.

Compared with c1ccc(-c2nc(N3CCCCCC3)c3ccccc3n2)nc1, CC1CCN(c2nc3ccccc3nc2C(C#N)S(=O)(=O)c2ccccc2)CC1 (stereo unspecified) is 5.6-fold higher in IC50: 1.68 µM for the first, 9.39 µM for the second.

First: CCOC(=O)C1CCCN(c2ncnc3c2cnn3-c2ccc(Cl)cc2)C1 (stereo unspecified)
Second: CCOC(=O)c1cn(CC)c2cc(N3CCSCC3)c(F)cc2c1=O
The IC50 of the first is 7.1-fold higher: 9.92 µM for the first, 1.4 µM for the second. The second is the more potent here.

Going from Cn1c(C(=O)N2CCc3ccccc3C2)cc2oc3ccccc3c21 to COc1ccc(-c2cc(C(=O)N3CCCc4ccccc43)no2)cc1, the IC50 rises from 7.81 µM to 20.5 µM (2.6-fold). The first is the more potent here.

CCc1cc(C(=O)COc2ccccc2F)c(O)cc1O and O=C(CC(=O)c1cc(Cl)ccc1O)c1ccccc1 are within 1.5-fold of each other in IC50: 10.8 µM for the first, 8.34 µM for the second.

Compared with COc1ccc(S(=O)(=O)Nc2ccccc2C(=O)NCc2ccco2)cc1Br, COc1ccc(NS(=O)(=O)c2ccc3oc4ccccc4c3c2)cn1 is 1.7-fold lower in IC50: 9.63 µM for the first, 5.62 µM for the second. The second is the more potent here.

Cc1ccc2[nH]c3c(c2c1)CCc1cn[nH]c1-3 and COC(=O)C1=C(CSc2nc3ccccc3o2)NC(=O)NC1c1cc(C)ccc1C (stereo unspecified) are within 1.5-fold of each other in IC50: 17.8 µM for the first, 13 µM for the second.

Going from Cc1cccc(-c2nc(CS(=O)CC(=O)NCCCSC3CCCCC3)c(C)o2)c1 (stereo unspecified) to Cc1cc(C)cc(Nc2cc(=O)n(C3CCCCC3)c(=O)[nH]2)c1, the IC50 falls from 10.1 µM to 2.8 µM (3.6-fold).

Going from CCOC(=O)CCSc1nc2c(c(C(F)(F)F)c1C#N)CCC2 to CCOC(=O)c1sc(NC(=O)CSc2n[nH]c(-c3ccccc3)n2)c(C#N)c1C, the IC50 falls from 13.9 µM to 1.69 µM (8.2-fold).

Going from COc1ccccc1-c1cc(C(=O)NCc2ccc(F)cc2)no1 to COC(=O)c1ccc(CSc2nc3ccccc3o2)cc1, the IC50 rises from 9.85 µM to 20.2 µM (2.1-fold). The first is the more potent here.

[O-][N+]1=c2ccc(Nc3ccccc3)cc2=NC12CCCCC2 and O=C(Nc1ccccc1)Nc1ccc(S(=O)(=O)N2CCCCC2)cc1 are within 1.5-fold of each other in IC50: 15.3 µM for the first, 10.3 µM for the second.

First: O=C1CCCC2=C1C(c1cccs1)n1nc(SCc3ccccc3)nc1N2 (stereo unspecified)
Second: Cc1nc2ncnn2c(N2CCN(C(c3ccccc3)c3ccccc3)CC2)c1C
The IC50 of the first is 2.3-fold higher: 15.8 µM for the first, 6.96 µM for the second. The second is the more potent here.

Going from Cc1ccccc1OCCCCc1c(C)n[nH]c1C to CC(C)(C)c1[nH]nc2c1C(Cc1ccccc1)C(C#N)=C(N)O2 (stereo unspecified), the IC50 rises from 3.74 µM to 31.7 µM (8.5-fold).

Compared with COCc1nnc(NC(=O)c2ccc(S(=O)(=O)N(C)C3CCCCC3)cc2)o1, CCc1nc(N2CCCCC2C)c2oc3ccccc3c2n1 (stereo unspecified) is 3.3-fold higher in IC50: 4.09 µM for the first, 13.6 µM for the second. The first is the more potent here.

First: Cc1nnc(SC(=O)N2c3ccccc3Sc3ccccc32)s1
Second: CCN(C(=O)c1ccc(C(C)(C)C)cc1)c1nnc(Cn2nnc3ccccc32)s1
The IC50 of the first is 3.3-fold lower: 14.6 µM for the first, 47.5 µM for the second.

Compared with CC(C)(C)c1csc(NC(=O)c2ccc(Cl)s2)n1, CCOC(=O)c1cccc(NC(=O)c2cc3sccc3n2C)c1 is 3-fold lower in IC50: 29.6 µM for the first, 9.82 µM for the second. The second is the more potent here.

First: CCN(CCCNC(=O)c1[nH]c(C)c(C(C)=O)c1C)c1cccc(C)c1
Second: CC(C)(C)NC(=O)C(c1ccco1)N(C(=O)Cn1nnc(-c2ccc(F)cc2)n1)c1cccc(F)c1 (stereo unspecified)
The IC50 of the first is 2.5-fold lower: 8.23 µM for the first, 20.9 µM for the second. The first is the more potent here.

Compared with CC1=C(C#N)c2nc(N)c(C#N)c(C)c2/C1=C\c1ccccc1, COc1cc2c3c(c1)C1(C(=O)N3C(C)(C)C=C2C)C(C#N)=C(N)Oc2cc(O)ccc21 (stereo unspecified) is 2.2-fold higher in IC50: 3.05 µM for the first, 6.64 µM for the second.

First: O=C(Cc1ccc(Br)cc1)c1ccc(O)cc1O
Second: O=C(Nc1ccc2oc(Cc3ccc(Cl)cc3)nc2c1)c1cccnc1
The IC50 of the first is 7.4-fold lower: 7.26 µM for the first, 53.9 µM for the second. The first is the more potent here.

First: CSc1nc(N2CCOCC2)c2c3c(sc2n1)CCCC3
Second: N=c1c2c(n(Cc3ccc(Cl)cc3Cl)c3c1CCC3)CCCC2
The IC50 of the first is 1.9-fold higher: 11.9 µM for the first, 6.15 µM for the second. The second is the more potent here.

Compared with CCCOc1ccc(C2C(C(=O)c3ccc(C)o3)=C(O)C(=O)N2Cc2cccnc2)cc1 (stereo unspecified), COc1ccc(/C(O)=C2\C(=O)C(=O)N(CC3CCCO3)C2c2cc(OC)ccc2OC)cc1 (stereo unspecified) is 3.1-fold lower in IC50: 36.1 µM for the first, 11.8 µM for the second.

Going from CN1C(=O)C2(OCC(COc3ccc(Cl)cc3)O2)c2ccccc21 (stereo unspecified) to CCOc1ccc(S(=O)(=O)Nc2cccc(Cl)c2)cc1, the IC50 falls from 11.1 µM to 4.98 µM (2.2-fold).

Going from CN(C)[C@@H]1C(=O)C(C(N)=O)=C(O)[C@@]2(O)C(=O)C3=C(O)c4c(O)ccc(Cl)c4[C@@H](O)[C@H]3C[C@@H]12 to COc1ccc2[nH]c3c(=O)n(CCCCC(=O)N4CCC(C(N)=O)CC4)c(=S)[nH]c3c2c1, the IC50 rises from less than 0.2 µM to 10.7 µM.
